According to ChEMBL document CHEMBL1148742, “Structure-activity relationship of 2-oxoamide inhibition of group IVA cytosolic phospholipase A2 and group V secreted phospholipase A2” (2007):

What was measured:
Homo sapiens [1] = species on record: Homo sapiens; assay: Inhibition of human GIVA cPLA2
Summary of the method: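 Pure native human GIVA cPLA2 (10 ng) in 100 mM HEPES pH 7.5, 80 µM CaCl2, 0.1 mg/mL fatty acid-free BSA, 2 mM DTT. Substrate was mixed micelles of 97 µM 1-palmitoyl-2-[14C]arachidonoyl PC, 3 µM PIP2 and 400 µM Triton X-100, in 1% DMSO. Incubated 10-60 min at 40 °C; [14C]-AA release measured by modified Dole assay and compared with DMSO-only control. XI(50) expressed as mole fraction of inhibitor over inhibitor plus substrate plus detergent.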

Homo sapiens [2] = species on record: Homo sapiens; assay: Inhibition of GV sPLA2 at 0.040 mole fraction
Summary of the method: (§1)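 Recombinant human GV sPLA2, expressed in E. coli as inclusion bodies, sulfonated, refolded and purified (>90%). Enzyme (40 ng) in 50 mM Tris-HCl pH 8.0, 5 mM CaCl2, with mixed micelles of 100 µM 1-palmitoyl-2-[14C]palmitoyl PC and 400 µM Triton X-100, in 1% DMSO. Incubated 10-60 min at 40 °C; released [14C]-palmitic acid measured by modified Dole extraction. Inhibitor dose expressed as mole fraction.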

Rattus norvegicus [3] = assay: Antiinflammatory activity against carrageenan-induced paw edema in rat; format: functional
Summary of the method: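 Compound given ip at the same time as intradermal carrageenan into the rat paw; rats were euthanized after 3.5 h. Edema was taken as injected minus uninjected paw weight and expressed as percent inhibition versus controls. Four doses were used, each on two groups of five animals, averaged over two experiments. ED50 was derived from the four doses; Student's t-test was used.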

Rattus norvegicus [4] = assay: Analgesic activity in rat assessed as decrease in writhes at 0.008 mmol/kg, ip; format: functional; set-up: scale not given: the % may be the effect or the level left
Summary of the method: (§2)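 Rat writhing test: compound given ip 30 min before ip acetic acid. Each animal's total writhes were compared with a vehicle-treated control group, and analgesic activity was expressed as percent decrease in writhes.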

Homo sapiens [5] = species on record: Homo sapiens; assay: Inhibition of GV sPLA2 at 0.091 mole fraction; summary of the method: as §1
Rattus norvegicus [6] = assay: Analgesic activity in rat assessed as decrease in writhes at 0.0165 mmol/kg, ip; format: functional; set-up: scale not given: the % may be the effect or the level left; summary of the method: as §2
Rattus norvegicus [7] = assay: Analgesic activity in rat assessed as decrease in writhes at 0.01 mmol/kg, ip; format: functional; set-up: scale not given: the % may be the effect or the level left; summary of the method: as §2
Rattus norvegicus [8] = assay: Analgesic activity in rat assessed as decrease in writhes at 0.0001 mmol/kg, ip; format: functional; set-up: scale not given: the % may be the effect or the level left; summary of the method: as §2
Homo sapiens [9] = species on record: Homo sapiens; assay: Inhibition of GV sPLA2 at 0.01 mole fraction; summary of the method: as §1
Rattus norvegicus [10] = assay: Analgesic activity in rat assessed as decrease in writhes at 0.00005 mmol/kg, ip; format: functional; set-up: scale not given: the % may be the effect or the level left; summary of the method: as §2
Homo sapiens [11] = species on record: Homo sapiens; assay: Inhibition of GV sPLA2 at 0.048 mole fraction; summary of the method: as §1
Homo sapiens [12] = species on record: Homo sapiens; assay: Inhibition of GV sPLA2 at 0.02 mole fraction; summary of the method: as §1

| Structure (SMILES) | XI50 (Homo sapiens [1]) | inhibition (Homo sapiens [5]) | further results |
| --- | --- | --- | --- |
| CCCCCCCCCCCCCCC(=O)C(=O)N[C@@H](CCCC)CCC(=O)O | 0.008 |  | ED50 (Rattus norvegicus [3]): 8 µmol/kg; Activity (Rattus norvegicus [4]): 65% |
| CCCCCCCCCCC(=O)C(=O)N[C@@H](CCC(=O)OC)COC(=O)NCCCCCCCC | 0.02 |  |  |
| CCCCCCCCCCCCCC(=O)C(=O)N[C@@H](CCCC)CCC(=O)O | 0.01 | 30% |  |
| CCCCCCCCCCCCCCC(=O)C(=O)N[C@@H](CCCC)COC(=O)NCCCCCCCC |  | 20% |  |
| CCCCCCCCCCC(=O)C(=O)N[C@@H](CCC(=O)O)COC(=O)NCCCCCCCC |  | 60% |  |
| CCCCCCCCCCCCCC(=O)C(=O)N[C@@H](CCCC)CC(=O)O | 0.027 |  |  |
| CCCCCCCCCCCCCCCCNC(=O)C(=O)CC |  | 30% |  |
| CCCCCCCCCCCCCCC(=O)C(=O)N[C@@H](CCC(=O)O)C(=O)NCCCCCCCCCC | 0.025 | 33% | ED50 (Rattus norvegicus [3]): 16.5 µmol/kg; Activity (Rattus norvegicus [6]): 11% |
| CCCCCCCCCCC(=O)C(=O)N[C@@H](CCCC)C(=O)O |  | 60% |  |
| CCCCCCCCCCCCCC(=O)C(=O)N[C@@H](CCCC)CCCCC(=O)O | 0.013 | 22% |  |
| CCCCCCCC/C=C\CCCCCCCCNC(=O)C(=O)CCCCCC |  |  | inhibition (Homo sapiens [9]): 22% |
| CCCCCCCCCCCCCCC(=O)C(=O)N[C@@H](CCCC)CCCC(=O)O | 0.005 |  | ED50 (Rattus norvegicus [3]): 0.05 µmol/kg; Activity (Rattus norvegicus [10]): 71% |
| CCCCCCC(=O)C(=O)NCCCC(=O)O |  |  | inhibition (Homo sapiens [11]): 27% |
| CCCCCCCC/C=C\CCCCCCCCNC(=O)C(=O)CCCCCCCCCCCCCC |  |  | inhibition (Homo sapiens [12]): 37% |

More lines, main results first:

| XI50 (Homo sapiens [1]) | inhibition (Homo sapiens [5]) | Structure (SMILES) | further results |
| --- | --- | --- | --- |
| 0.012 |  | CCCCCCCC/C=C\CCCCCCCC(=O)C(=O)NCCCC(=O)OC | inhibition (Homo sapiens [2]): 24% |
|  | 27% | O=C(O)CCCNC(=O)C(=O)CCCCc1ccccc1 |  |
|  | 30% | CCCCCCCCCCC(=O)C(=O)N[C@@H](CCC(=O)O)C(=O)NCC |  |
| 0.009 |  | CCCCCCCCCCC(=O)C(=O)N[C@@H](CCCC)CCC(=O)O |  |
| 0.017 |  | CCCCCCCCCCCCCCC(=O)C(=O)NCCCC(=O)O |  |
|  | 12% | CCCCCCCCCCC(=O)C(=O)N[C@H](CCC(=O)O)C(=O)NCC |  |
|  | 34% | O=C(O)CCCNC(=O)C(=O)CCCc1ccccc1 |  |
|  | 45% | NC(=O)C(=O)CCCCc1ccccc1 |  |
|  | 14% | CCCCCCC(=O)C(=O)N[C@H](CCC(=O)O)Cc1ccccc1 |  |
|  | 22% | CCCCCCCCCCCCCCC(=O)C(=O)NCCCC(=O)OC |  |
| 0.005 | 26% | CCCCCCCCCCCCCC(=O)C(=O)N[C@@H](CCCC)CCCC(=O)O |  |
| 0.025 | 22% | CCCCCCCCCCC(=O)C(=O)N[C@@H](CCCC)CCCCC(=O)O | ED50 (Rattus norvegicus [3]): 10 µmol/kg; Activity (Rattus norvegicus [7]): 33% |
| 0.011 |  | CCCCCCCC/C=C\CCCCCCCC(=O)C(=O)NCCCC(=O)O | ED50 (Rattus norvegicus [3]): 0.1 µmol/kg; Activity (Rattus norvegicus [8]): 53% |
|  | 31% | COC(=O)CCCNC(=O)C(=O)CCCCc1ccccc1 |  |
|  | 15% | CCCCCCCCCCC(=O)C(=O)N[C@@H](CCC(=O)O)C(=O)O |  |
|  | 48% | COC(=O)CCCNC(=O)C(=O)CCCc1ccccc1 |  |
